Assay results from the M2OR odorant receptor database.
Residue numbers refer to the chain shown, from its start.

Columns and labels:
Conditions in all cases: stereoisomer not certain
[1] = molecular target: T1, OR5M8 (Homo sapiens) (UniProt Q8NGP6)
T1 sequence (whole entry): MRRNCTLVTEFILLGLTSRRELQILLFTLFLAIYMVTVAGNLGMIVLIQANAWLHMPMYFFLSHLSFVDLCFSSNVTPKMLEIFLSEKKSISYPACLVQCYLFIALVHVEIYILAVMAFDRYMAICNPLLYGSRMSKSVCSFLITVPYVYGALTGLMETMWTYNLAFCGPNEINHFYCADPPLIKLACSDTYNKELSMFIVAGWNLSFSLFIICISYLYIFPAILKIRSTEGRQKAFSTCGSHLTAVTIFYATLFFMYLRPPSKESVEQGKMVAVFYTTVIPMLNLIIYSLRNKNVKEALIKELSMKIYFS
Outline: (§1)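 Transient luciferase assays in mammalian cell lines were common, though methods varied by source. The values come from published papers and their supplementary material, with extra details from the original authors when needed. Responsive refers to a measured signal the original authors judged statistically different from baseline, and non-responsive (inactive) to the remainder.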

[2] = molecular target: T2, OR5M9 (Homo sapiens) (UniProt Q8NGP3)
T2 sequence (whole entry): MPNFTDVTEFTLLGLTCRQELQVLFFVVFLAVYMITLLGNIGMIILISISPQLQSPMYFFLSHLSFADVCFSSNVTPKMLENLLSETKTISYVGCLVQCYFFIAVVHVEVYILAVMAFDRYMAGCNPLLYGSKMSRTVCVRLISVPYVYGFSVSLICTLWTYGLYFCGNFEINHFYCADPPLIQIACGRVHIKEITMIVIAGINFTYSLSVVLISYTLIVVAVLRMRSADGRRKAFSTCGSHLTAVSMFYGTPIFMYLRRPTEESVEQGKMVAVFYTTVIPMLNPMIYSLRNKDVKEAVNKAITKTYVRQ
Outline: as §1

[3] = tested on: T3, OR5MA L2F C311H
T3 sequence (whole entry): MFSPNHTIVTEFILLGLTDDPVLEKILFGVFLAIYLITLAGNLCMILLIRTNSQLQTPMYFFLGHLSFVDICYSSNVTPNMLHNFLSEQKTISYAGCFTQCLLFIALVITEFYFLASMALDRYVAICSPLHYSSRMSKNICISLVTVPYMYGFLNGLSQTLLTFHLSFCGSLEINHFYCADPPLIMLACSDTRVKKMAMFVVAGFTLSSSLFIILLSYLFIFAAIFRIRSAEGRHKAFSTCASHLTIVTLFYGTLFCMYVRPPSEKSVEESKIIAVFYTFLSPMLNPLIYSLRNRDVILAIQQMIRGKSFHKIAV
Outline: as §1

[4] = tested on: T4, OR5MA L2F Q54H C311H
T4 sequence (whole entry): T3 sequence (whole entry) with Q54H
Outline: as §1

[5] = molecular target: T5, OR5P2 (Homo sapiens) (UniProt Q8WZ92)
T5 sequence (whole entry): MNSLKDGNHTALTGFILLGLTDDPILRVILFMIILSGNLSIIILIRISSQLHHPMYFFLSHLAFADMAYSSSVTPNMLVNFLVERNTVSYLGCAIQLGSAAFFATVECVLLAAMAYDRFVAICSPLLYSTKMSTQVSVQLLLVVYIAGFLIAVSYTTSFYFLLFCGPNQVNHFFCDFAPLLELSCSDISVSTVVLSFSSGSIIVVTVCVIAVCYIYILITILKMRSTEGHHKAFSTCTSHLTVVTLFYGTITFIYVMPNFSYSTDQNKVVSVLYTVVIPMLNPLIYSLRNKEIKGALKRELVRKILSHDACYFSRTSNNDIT
Outline: as §1

[6] = molecular target: T6, OR5P3 (Homo sapiens) (UniProt Q8WZ94)
T6 sequence (whole entry): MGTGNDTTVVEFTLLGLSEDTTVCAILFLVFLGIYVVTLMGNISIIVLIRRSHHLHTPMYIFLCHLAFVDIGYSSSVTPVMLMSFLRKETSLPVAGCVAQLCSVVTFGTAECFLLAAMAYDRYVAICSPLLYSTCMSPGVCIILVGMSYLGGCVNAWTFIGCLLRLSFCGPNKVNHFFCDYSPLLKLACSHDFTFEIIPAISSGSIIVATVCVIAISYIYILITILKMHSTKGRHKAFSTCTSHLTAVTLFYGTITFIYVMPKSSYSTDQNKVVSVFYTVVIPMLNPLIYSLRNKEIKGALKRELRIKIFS
Outline: as §1

[7] = tested on: T7, OR5P3 L301R
T7 sequence (whole entry): T6 sequence (whole entry) with L301R
Outline: as §1

[8] = tested on: T8, OR5R1 C122R S128G F184L
T8 sequence (whole entry): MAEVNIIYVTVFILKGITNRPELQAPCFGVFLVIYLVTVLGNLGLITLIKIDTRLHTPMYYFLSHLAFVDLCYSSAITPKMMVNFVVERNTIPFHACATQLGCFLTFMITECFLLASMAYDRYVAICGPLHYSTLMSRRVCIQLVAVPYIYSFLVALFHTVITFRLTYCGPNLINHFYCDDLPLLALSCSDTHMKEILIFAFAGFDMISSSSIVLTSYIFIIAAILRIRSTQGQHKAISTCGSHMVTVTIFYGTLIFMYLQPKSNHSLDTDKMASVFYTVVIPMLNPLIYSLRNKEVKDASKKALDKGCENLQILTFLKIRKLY
Outline: as §1

[9] = molecular target: T9, OR5T1 (Homo sapiens) (UniProt Q8NG75)
T9 sequence (whole entry): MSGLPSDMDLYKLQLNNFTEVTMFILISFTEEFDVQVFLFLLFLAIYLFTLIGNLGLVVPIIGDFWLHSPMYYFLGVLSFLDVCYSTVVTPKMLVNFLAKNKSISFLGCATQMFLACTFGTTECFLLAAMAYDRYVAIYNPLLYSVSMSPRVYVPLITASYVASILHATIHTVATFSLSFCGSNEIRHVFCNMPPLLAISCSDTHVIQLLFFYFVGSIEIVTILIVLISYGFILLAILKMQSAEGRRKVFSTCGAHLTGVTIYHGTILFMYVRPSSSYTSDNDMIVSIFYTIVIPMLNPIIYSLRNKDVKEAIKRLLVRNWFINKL
Outline: as §1

[10] = molecular target: T10, OR5T2 (Homo sapiens) (UniProt Q8NGG2)
T10 sequence (whole entry): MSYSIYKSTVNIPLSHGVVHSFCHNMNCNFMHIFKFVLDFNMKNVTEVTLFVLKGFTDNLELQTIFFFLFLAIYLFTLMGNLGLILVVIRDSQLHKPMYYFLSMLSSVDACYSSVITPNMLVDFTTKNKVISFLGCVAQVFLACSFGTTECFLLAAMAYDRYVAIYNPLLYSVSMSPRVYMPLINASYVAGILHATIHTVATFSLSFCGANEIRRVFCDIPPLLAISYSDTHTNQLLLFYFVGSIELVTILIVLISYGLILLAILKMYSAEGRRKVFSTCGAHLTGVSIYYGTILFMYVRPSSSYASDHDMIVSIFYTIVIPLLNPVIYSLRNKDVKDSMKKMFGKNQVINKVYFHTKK
Outline: as §1

[11] = tested on: T11, OR5T2 S4G
T11 sequence (whole entry): T10 sequence (whole entry) with S4G
Outline: as §1

[12] = molecular target: T12, OR5T3 (Homo sapiens) (UniProt Q8NGG3)
T12 sequence (whole entry): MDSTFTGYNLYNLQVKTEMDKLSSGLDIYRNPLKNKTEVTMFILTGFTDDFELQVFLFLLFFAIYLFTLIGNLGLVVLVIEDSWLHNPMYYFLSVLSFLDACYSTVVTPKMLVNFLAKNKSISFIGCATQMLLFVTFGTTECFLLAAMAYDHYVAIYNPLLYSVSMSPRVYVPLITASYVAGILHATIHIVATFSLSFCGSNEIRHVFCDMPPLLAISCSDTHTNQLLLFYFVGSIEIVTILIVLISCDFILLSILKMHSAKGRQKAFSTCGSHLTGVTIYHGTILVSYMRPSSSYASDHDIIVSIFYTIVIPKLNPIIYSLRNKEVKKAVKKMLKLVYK
Outline: as §1

[13] = molecular target: T13, OR5V1 (Homo sapiens) (UniProt Q9UGF6)
T13 sequence (whole entry): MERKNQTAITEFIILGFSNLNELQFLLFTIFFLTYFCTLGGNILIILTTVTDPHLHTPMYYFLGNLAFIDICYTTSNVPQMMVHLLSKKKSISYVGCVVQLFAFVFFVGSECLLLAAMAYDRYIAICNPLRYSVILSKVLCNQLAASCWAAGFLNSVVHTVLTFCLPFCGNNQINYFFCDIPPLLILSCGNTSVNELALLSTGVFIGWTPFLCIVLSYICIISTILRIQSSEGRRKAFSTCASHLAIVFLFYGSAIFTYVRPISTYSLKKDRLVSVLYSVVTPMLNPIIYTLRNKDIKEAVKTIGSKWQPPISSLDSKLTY
Outline: as §1

[14] = molecular target: T14, OR5W2 (Homo sapiens) (UniProt Q8NH69)
T14 sequence (whole entry): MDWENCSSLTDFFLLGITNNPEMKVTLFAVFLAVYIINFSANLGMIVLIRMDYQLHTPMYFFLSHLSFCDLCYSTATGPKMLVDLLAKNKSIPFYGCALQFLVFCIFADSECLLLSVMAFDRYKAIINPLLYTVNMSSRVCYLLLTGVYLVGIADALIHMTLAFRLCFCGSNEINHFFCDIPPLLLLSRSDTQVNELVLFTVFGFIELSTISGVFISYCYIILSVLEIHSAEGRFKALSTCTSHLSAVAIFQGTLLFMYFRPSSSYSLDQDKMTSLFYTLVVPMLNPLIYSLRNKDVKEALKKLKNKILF
Outline: as §1

[15] = tested on: T15, OR5W2 R189C
T15 sequence (whole entry): T14 sequence (whole entry) with R189C
Outline: as §1

[16] = molecular target: T16, OR6A2 (Homo sapiens) (UniProt O95222)
T16 sequence (whole entry): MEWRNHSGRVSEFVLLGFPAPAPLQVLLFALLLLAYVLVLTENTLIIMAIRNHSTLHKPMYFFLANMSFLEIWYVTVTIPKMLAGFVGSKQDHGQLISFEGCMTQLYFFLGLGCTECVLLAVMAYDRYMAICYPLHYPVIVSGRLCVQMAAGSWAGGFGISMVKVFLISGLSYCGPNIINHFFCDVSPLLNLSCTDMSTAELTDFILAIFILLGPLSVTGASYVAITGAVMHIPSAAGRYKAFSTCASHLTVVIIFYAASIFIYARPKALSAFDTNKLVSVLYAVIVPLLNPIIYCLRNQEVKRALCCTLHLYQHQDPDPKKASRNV
Outline: as §1

[17] = tested on: T17, OR6A2 I50V
T17 sequence (whole entry): T16 sequence (whole entry) with I50V
Outline: as §1

[18] = molecular target: T18, OR6B1 (Homo sapiens) (UniProt O95007)
T18 sequence (whole entry): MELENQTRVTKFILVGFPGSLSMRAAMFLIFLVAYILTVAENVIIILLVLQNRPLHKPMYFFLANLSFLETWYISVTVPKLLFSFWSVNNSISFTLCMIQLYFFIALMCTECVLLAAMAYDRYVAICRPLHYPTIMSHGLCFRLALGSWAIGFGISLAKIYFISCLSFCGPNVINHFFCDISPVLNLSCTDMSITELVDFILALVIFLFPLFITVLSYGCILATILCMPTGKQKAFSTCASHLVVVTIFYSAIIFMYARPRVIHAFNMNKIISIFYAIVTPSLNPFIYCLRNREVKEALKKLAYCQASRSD
Outline: as §1

[19] = molecular target: T19, OR6B2 (Homo sapiens) (UniProt Q6IFH4)
T19 sequence (whole entry): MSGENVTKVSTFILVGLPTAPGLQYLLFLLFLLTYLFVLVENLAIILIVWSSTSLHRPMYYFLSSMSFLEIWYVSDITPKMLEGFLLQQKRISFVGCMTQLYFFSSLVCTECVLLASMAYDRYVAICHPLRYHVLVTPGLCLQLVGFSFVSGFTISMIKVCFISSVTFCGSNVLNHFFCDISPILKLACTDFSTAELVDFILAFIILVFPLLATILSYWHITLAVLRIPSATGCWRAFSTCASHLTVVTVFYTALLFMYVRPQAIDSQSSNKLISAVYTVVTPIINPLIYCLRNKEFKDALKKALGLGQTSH
Outline: as §1

[20] = tested on: T20, OR6B2 R122C C179R
T20 sequence (whole entry): T19 sequence (whole entry) with R122C, C179R
Outline: as §1

Measured: odorant receptor agonist call;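 further: active if original authors judged signal statistically different from baseline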

Cc1cnc(C)c(C)n1
inactive: [1] | [2] | [3] | [4] | [5] | [6] | [7] | [8] | [9] | [10] | [11] | [12] | [13] | [14] | [15] | [16] | [17] | [18] | [19] | [20]

CCCCOC=O
inactive: [6]

C=C(C)C1CCC(C)C(=O)C1 (stereo not given)
inactive: [6]

CCCCCCC=CCCC=O
inactive: [1] | [2] | [3] | [4] | [5] | [6] | [7] | [8] | [9] | [10] | [11] | [12] | [13] | [14] | [15] | [16] | [17] | [18] | [19] | [20]

CC(=O)c1c(C)c([N+](=O)[O-])c(C(C)(C)C)c([N+](=O)[O-])c1C
inactive: [1] | [2] | [5] | [6] | [9] | [10] | [12] | [13] | [14] | [16] | [18] | [19]

CCCCOC(=O)C(C)OC(=O)CCC (stereo not given)
inactive: [6]

CC1=C(O)C(=O)C(C)O1 (stereo not given)
inactive: [1] | [2] | [3] | [4] | [5] | [6] | [7] | [8] | [9] | [10] | [11] | [12] | [13] | [14] | [15] | [16] | [17] | [18] | [19] | [20]
